In ChEMBL document CHEMBL5143728, “Next-Generation Diprovocims with Potent Human and Murine TLR1/TLR2 Agonist Activity That Activate the Innate and Adaptive Immune Response” (J Med Chem, 2022):

How the values were obtained:
[1] = molecular target: Toll-like receptor 1/2 (Mus musculus) (UniProt Q9QUN7+Q9EPQ1); assay: Agonist activity at TLR1/TLR2 in wild type C57BL/6J mouse macrophages assessed as stimulation of TNF alpha release measured for 4 hrs by ELISA based assay relative to diprovocim-1; assay type: cell-based; set-up: Activity: concentration or dose not given beside the values; settings: Macrophage
In short: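 Thioglycolate-elicited peritoneal macrophages from wild type C57BL/6J mice, harvested by PBS lavage 4 d after i.p. 4% thioglycolate. Cultured in DMEM/10% FBS at 37 °C, 5% CO2, seeded at 1 × 10⁵ cells/well and exposed to graded compound concentrations for 4 h, with final DMSO ≤0.5% held constant. LPS served as positive control. Supernatant mouse TNF-α was read by ELISA. EC50 from duplicate means.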

Toll-like receptor 1/2 = Toll-like receptor 1/2 (Homo sapiens, UniProt O60603+Q15399); assay: Agonist activity at TLR1/TLR2 in human THP-1 derived macrophages assessed as stimulation of TNF alpha release measured for 4 hrs by ELISA based assay relative to diprovocim-1; assay type: cell-based; set-up: Activity: concentration or dose not given beside the values
In short: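 THP-1 cells differentiated with 100 nM PMA in RPMI/10% FBS for 24 h, washed, then rested 24 h in fresh medium. Seeded at 0.5 × 10⁵ cells/well and exposed to graded compound concentrations for 4 h, with final DMSO held at 0.1%. LPS served as positive control and DMSO as negative control. Supernatant human TNF-α was read by ELISA. EC50 from duplicate means.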

Structure (SMILES)	Activity ([1]; filed as agonist)	Activity (Toll-like receptor 1/2; filed as agonist)	Activity (Toll-like receptor 1/2)	Activity [1]
O=C(OCCCCCCCCCCCCNC(=O)[C@@H]1CN(C(=O)c2ccc(C(=O)N3C[C@@H](C(=O)N[C@H]4C[C@@H]4c4ccccc4)[C@H](C(=O)N[C@H]4C[C@@H]4c4ccccc4)C3)cc2)C[C@H]1C(=O)N[C@H]1C[C@@H]1c1ccccc1)c1ccc(O)cc1	540%	100%	–	–
CC(C)(C)OC(=O)c1ccc(C(=O)OCCCCCCCCCCCCNC(=O)[C@@H]2CN(C(=O)c3ccc(C(=O)N4C[C@@H](C(=O)N[C@H]5C[C@@H]5c5ccccc5)[C@H](C(=O)N[C@H]5C[C@@H]5c5ccccc5)C4)cc3)C[C@H]2C(=O)N[C@H]2C[C@@H]2c2ccccc2)cc1	190%	90%	–	–
O=C(CNC(=O)C(F)(F)F)OCCCCCCCCCCCCNC(=O)[C@@H]1CN(C(=O)c2ccc(C(=O)N3C[C@@H](C(=O)N[C@H]4C[C@@H]4c4ccccc4)[C@H](C(=O)N[C@H]4C[C@@H]4c4ccccc4)C3)cc2)C[C@H]1C(=O)N[C@H]1C[C@@H]1c1ccccc1	100%	100%	–	–
[N-]=[N+]=NCCCCCCCCCCCCNC(=O)[C@@H]1CN(C(=O)c2ccc(C(=O)N3C[C@@H](C(=O)N[C@H]4C[C@@H]4c4ccccc4)[C@H](C(=O)N[C@H]4C[C@@H]4c4ccccc4)C3)cc2)C[C@H]1C(=O)N[C@H]1C[C@@H]1c1ccccc1	50%	–	30%	–
O=C(O)CNC(=O)CCCCCCCCCCCNC(=O)[C@@H]1CN(C(=O)c2ccc(C(=O)N3C[C@@H](C(=O)N[C@H]4C[C@@H]4c4ccccc4)[C@H](C(=O)N[C@H]4C[C@@H]4c4ccccc4)C3)cc2)C[C@H]1C(=O)N[C@H]1C[C@@H]1c1ccccc1	–	110%	–	30%
O=C(CNC(=O)OCC1c2ccccc2-c2ccccc21)OCCCCCCCCCCCCNC(=O)[C@@H]1CN(C(=O)c2ccc(C(=O)N3C[C@@H](C(=O)N[C@H]4C[C@@H]4c4ccccc4)[C@H](C(=O)N[C@H]4C[C@@H]4c4ccccc4)C3)cc2)C[C@H]1C(=O)N[C@H]1C[C@@H]1c1ccccc1	170%	100%	–	–
CC(C)[C@H](NC(=O)OC(C)(C)C)C(=O)OCCCCCCCCCCCCNC(=O)[C@@H]1CN(C(=O)c2ccc(C(=O)N3C[C@@H](C(=O)N[C@H]4C[C@@H]4c4ccccc4)[C@H](C(=O)N[C@H]4C[C@@H]4c4ccccc4)C3)cc2)C[C@H]1C(=O)N[C@H]1C[C@@H]1c1ccccc1	180%	100%	–	–
CC(C)(C)OC(=O)Nc1ccc(C(=O)OCCCCCCCCCCCCNC(=O)[C@@H]2CN(C(=O)c3ccc(C(=O)N4C[C@@H](C(=O)N[C@H]5C[C@@H]5c5ccccc5)[C@H](C(=O)N[C@H]5C[C@@H]5c5ccccc5)C4)cc3)C[C@H]2C(=O)N[C@H]2C[C@@H]2c2ccccc2)cc1	540%	90%	–	–
NCCCCCCCCCCCCNC(=O)[C@@H]1CN(C(=O)c2ccc(C(=O)N3C[C@@H](C(=O)N[C@H]4C[C@@H]4c4ccccc4)[C@H](C(=O)N[C@H]4C[C@@H]4c4ccccc4)C3)cc2)C[C@H]1C(=O)N[C@H]1C[C@@H]1c1ccccc1	130%	140%	–	–
CC(C)(C)OC(=O)C(=O)NCC(=O)OCCCCCCCCCCCCNC(=O)[C@@H]1CN(C(=O)c2ccc(C(=O)N3C[C@@H](C(=O)N[C@H]4C[C@@H]4c4ccccc4)[C@H](C(=O)N[C@H]4C[C@@H]4c4ccccc4)C3)cc2)C[C@H]1C(=O)N[C@H]1C[C@@H]1c1ccccc1	400%	110%	–	–
C[C@@H](NC(=O)OC(C)(C)C)C(=O)OCCCCCCCCCCCCNC(=O)[C@@H]1CN(C(=O)c2ccc(C(=O)N3C[C@@H](C(=O)N[C@H]4C[C@@H]4c4ccccc4)[C@H](C(=O)N[C@H]4C[C@@H]4c4ccccc4)C3)cc2)C[C@H]1C(=O)N[C@H]1C[C@@H]1c1ccccc1	200%	110%	–	–
Nc1ccc(CCCCCCCCNC(=O)[C@@H]2CN(C(=O)c3ccc(C(=O)N4C[C@@H](C(=O)N[C@H]5C[C@@H]5c5ccccc5)[C@H](C(=O)N[C@H]5C[C@@H]5c5ccccc5)C4)cc3)C[C@H]2C(=O)N[C@H]2C[C@@H]2c2ccccc2)cc1	250%	100%	–	–
O=C(NCCCCCCCCCCCCOCc1ccc([N+](=O)[O-])cc1)[C@@H]1CN(C(=O)c2ccc(C(=O)N3C[C@@H](C(=O)N[C@H]4C[C@@H]4c4ccccc4)[C@H](C(=O)N[C@H]4C[C@@H]4c4ccccc4)C3)cc2)C[C@H]1C(=O)N[C@H]1C[C@@H]1c1ccccc1	230%	110%	–	–
[N-]=[N+]=NCC(=O)OCCCCCCCCCCCCNC(=O)[C@@H]1CN(C(=O)c2ccc(C(=O)N3C[C@@H](C(=O)N[C@H]4C[C@@H]4c4ccccc4)[C@H](C(=O)N[C@H]4C[C@@H]4c4ccccc4)C3)cc2)C[C@H]1C(=O)N[C@H]1C[C@@H]1c1ccccc1	120%	100%	–	–
COC(=O)CNC(=O)OCCCCCCCCCCCCNC(=O)[C@@H]1CN(C(=O)c2ccc(C(=O)N3C[C@@H](C(=O)N[C@H]4C[C@@H]4c4ccccc4)[C@H](C(=O)N[C@H]4C[C@@H]4c4ccccc4)C3)cc2)C[C@H]1C(=O)N[C@H]1C[C@@H]1c1ccccc1	90%	90%	–	–
CC(C)(C)OC(=O)CCOCCOCCOCCNC(=O)CCCCCCCCCCCNC(=O)[C@@H]1CN(C(=O)c2ccc(C(=O)N3C[C@@H](C(=O)N[C@H]4C[C@@H]4c4ccccc4)[C@H](C(=O)N[C@H]4C[C@@H]4c4ccccc4)C3)cc2)C[C@H]1C(=O)N[C@H]1C[C@@H]1c1ccccc1	140%	100%	–	–
CC(C)(C)OC(=O)N[C@@H](COCc1ccccc1)C(=O)OCCCCCCCCCCCCNC(=O)[C@@H]1CN(C(=O)c2ccc(C(=O)N3C[C@@H](C(=O)N[C@H]4C[C@@H]4c4ccccc4)[C@H](C(=O)N[C@H]4C[C@@H]4c4ccccc4)C3)cc2)C[C@H]1C(=O)N[C@H]1C[C@@H]1c1ccccc1	370%	100%	–	–
CC(C)(C)OC(=O)N[C@@H](CCCCNC(=O)OCC1c2ccccc2-c2ccccc21)C(=O)OCCCCCCCCCCCCNC(=O)[C@@H]1CN(C(=O)c2ccc(C(=O)N3C[C@@H](C(=O)N[C@H]4C[C@@H]4c4ccccc4)[C@H](C(=O)N[C@H]4C[C@@H]4c4ccccc4)C3)cc2)C[C@H]1C(=O)N[C@H]1C[C@@H]1c1ccccc1	200%	100%	–	–
CC(=O)NCC(=O)OCCCCCCCCCCCCNC(=O)[C@@H]1CN(C(=O)c2ccc(C(=O)N3C[C@@H](C(=O)N[C@H]4C[C@@H]4c4ccccc4)[C@H](C(=O)N[C@H]4C[C@@H]4c4ccccc4)C3)cc2)C[C@H]1C(=O)N[C@H]1C[C@@H]1c1ccccc1	180%	90%	–	–
N#CCC(=O)OCCCCCCCCCCCCNC(=O)[C@@H]1CN(C(=O)c2ccc(C(=O)N3C[C@@H](C(=O)N[C@H]4C[C@@H]4c4ccccc4)[C@H](C(=O)N[C@H]4C[C@@H]4c4ccccc4)C3)cc2)C[C@H]1C(=O)N[C@H]1C[C@@H]1c1ccccc1	120%	130%	–	–
CC(C)(C)OC(=O)NNC(=O)OCCCCCCCCCCCCNC(=O)[C@@H]1CN(C(=O)c2ccc(C(=O)N3C[C@@H](C(=O)N[C@H]4C[C@@H]4c4ccccc4)[C@H](C(=O)N[C@H]4C[C@@H]4c4ccccc4)C3)cc2)C[C@H]1C(=O)N[C@H]1C[C@@H]1c1ccccc1	220%	100%	–	–
O=C(O)/C=C/C(=O)NCC(=O)OCCCCCCCCCCCCNC(=O)[C@@H]1CN(C(=O)c2ccc(C(=O)N3C[C@@H](C(=O)N[C@H]4C[C@@H]4c4ccccc4)[C@H](C(=O)N[C@H]4C[C@@H]4c4ccccc4)C3)cc2)C[C@H]1C(=O)N[C@H]1C[C@@H]1c1ccccc1	60%	100%	–	–
O=C(O)CCCCCCCCCCCNC(=O)[C@@H]1CN(C(=O)c2ccc(C(=O)N3C[C@@H](C(=O)N[C@H]4C[C@@H]4c4ccccc4)[C@H](C(=O)N[C@H]4C[C@@H]4c4ccccc4)C3)cc2)C[C@H]1C(=O)N[C@H]1C[C@@H]1c1ccccc1	110%	100%	–	–
O=C(CO)OCCCCCCCCCCCCNC(=O)[C@@H]1CN(C(=O)c2ccc(C(=O)N3C[C@@H](C(=O)N[C@H]4C[C@@H]4c4ccccc4)[C@H](C(=O)N[C@H]4C[C@@H]4c4ccccc4)C3)cc2)C[C@H]1C(=O)N[C@H]1C[C@@H]1c1ccccc1	140%	100%	–	–
CC(=O)OCCCCCCCCCCCCNC(=O)[C@@H]1CN(C(=O)c2ccc(C(=O)N3C[C@@H](C(=O)N[C@H]4C[C@@H]4c4ccccc4)[C@H](C(=O)N[C@H]4C[C@@H]4c4ccccc4)C3)cc2)C[C@H]1C(=O)N[C@H]1C[C@@H]1c1ccccc1	140%	90%	–	–
O=C(CNC(=O)OCc1ccccc1)OCCCCCCCCCCCCNC(=O)[C@@H]1CN(C(=O)c2ccc(C(=O)N3C[C@@H](C(=O)N[C@H]4C[C@@H]4c4ccccc4)[C@H](C(=O)N[C@H]4C[C@@H]4c4ccccc4)C3)cc2)C[C@H]1C(=O)N[C@H]1C[C@@H]1c1ccccc1	410%	100%	–	–
C#CCOCC(=O)OCCCCCCCCCCCCNC(=O)[C@@H]1CN(C(=O)c2ccc(C(=O)N3C[C@@H](C(=O)N[C@H]4C[C@@H]4c4ccccc4)[C@H](C(=O)N[C@H]4C[C@@H]4c4ccccc4)C3)cc2)C[C@H]1C(=O)N[C@H]1C[C@@H]1c1ccccc1	110%	–	30%	–
CC(C)(C)OC(=O)c1ccc(C(=O)NCCOCCCCCCCCCCCCNC(=O)[C@@H]2CN(C(=O)c3ccc(C(=O)N4C[C@@H](C(=O)N[C@H]5C[C@@H]5c5ccccc5)[C@H](C(=O)N[C@H]5C[C@@H]5c5ccccc5)C4)cc3)C[C@H]2C(=O)N[C@H]2C[C@@H]2c2ccccc2)cc1	160%	110%	–	–
